The target in test [1] is Serine/threonine-protein kinase pim-1 (Homo sapiens) (UniProt P11309). The experiment in a line: Inhibition of human recombinant PIM1 at 15 nM related to control ULK1.
Test [2] concerns the target T1, Ephrin type-A receptor 8 (Homo sapiens) (UniProt P29322).
T1 sequence (whole entry): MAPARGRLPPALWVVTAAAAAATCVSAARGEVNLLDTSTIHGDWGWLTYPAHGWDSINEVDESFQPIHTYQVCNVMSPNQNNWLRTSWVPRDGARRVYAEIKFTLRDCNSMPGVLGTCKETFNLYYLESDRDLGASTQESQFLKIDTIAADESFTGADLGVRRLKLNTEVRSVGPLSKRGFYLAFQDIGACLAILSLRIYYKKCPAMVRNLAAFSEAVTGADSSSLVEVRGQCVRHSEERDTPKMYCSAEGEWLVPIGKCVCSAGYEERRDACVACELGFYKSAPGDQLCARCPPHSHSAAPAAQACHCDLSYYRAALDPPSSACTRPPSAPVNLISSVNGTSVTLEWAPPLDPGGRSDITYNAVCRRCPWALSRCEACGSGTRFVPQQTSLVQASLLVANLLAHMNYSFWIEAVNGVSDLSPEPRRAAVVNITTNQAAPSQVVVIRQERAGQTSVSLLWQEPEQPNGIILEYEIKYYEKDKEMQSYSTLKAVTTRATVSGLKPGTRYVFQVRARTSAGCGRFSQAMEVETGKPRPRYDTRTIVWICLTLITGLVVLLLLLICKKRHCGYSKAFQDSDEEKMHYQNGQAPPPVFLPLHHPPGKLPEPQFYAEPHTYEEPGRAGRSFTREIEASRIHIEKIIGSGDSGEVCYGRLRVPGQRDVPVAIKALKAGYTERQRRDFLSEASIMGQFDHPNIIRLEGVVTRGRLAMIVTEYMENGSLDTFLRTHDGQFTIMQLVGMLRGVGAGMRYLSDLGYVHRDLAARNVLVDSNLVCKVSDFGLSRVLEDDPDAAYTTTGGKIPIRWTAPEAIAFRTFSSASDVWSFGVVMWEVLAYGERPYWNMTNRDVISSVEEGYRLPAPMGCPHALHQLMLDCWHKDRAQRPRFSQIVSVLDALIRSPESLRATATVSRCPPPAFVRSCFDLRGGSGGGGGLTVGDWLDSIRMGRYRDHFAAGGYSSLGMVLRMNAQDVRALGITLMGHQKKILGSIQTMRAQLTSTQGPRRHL
The experiment in a line: Inhibition of human recombinant EphA8 at 40 nM in presence of ATP by radiometric assay relative to control.

The target in test [3] is Proto-oncogene tyrosine-protein kinase ROS (Homo sapiens) (UniProt P08922). In words: Inhibition of human recombinant ROS at 40 nM in presence of ATP by radiometric assay relative to control.
Test [4] has as its target T2, Aurora kinase C (Homo sapiens) (UniProt Q9UQB9).
T2 sequence (whole entry): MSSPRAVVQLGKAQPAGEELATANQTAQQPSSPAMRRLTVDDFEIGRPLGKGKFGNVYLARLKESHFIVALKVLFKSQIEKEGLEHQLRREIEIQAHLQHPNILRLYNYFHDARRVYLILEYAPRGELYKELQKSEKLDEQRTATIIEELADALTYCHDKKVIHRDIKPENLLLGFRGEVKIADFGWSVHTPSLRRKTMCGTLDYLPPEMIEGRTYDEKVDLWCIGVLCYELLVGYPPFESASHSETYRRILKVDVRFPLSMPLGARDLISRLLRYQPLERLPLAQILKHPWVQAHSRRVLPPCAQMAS
In words: Inhibition of human recombinant AurC at 40 nM related to control ULK1. Put shortly: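 Radiometric activity assays in a panel of 327 human recombinant kinases, each run in duplicate at one inhibitor concentration. Activity remaining is expressed as percent of vehicle control, and percent inhibition is calculated as 100% minus percent activity remaining.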

The target in test [5] is Calcium/calmodulin-dependent protein kinase type II subunit alpha (Homo sapiens) (UniProt Q9UQM7). In words: Inhibition of human recombinant CaMK2a at 500 nM in presence of ATP by radiometric assay relative to control.
In test [6] the target is Cyclin-dependent kinase 9 (Homo sapiens) (UniProt P50750). The experiment in a line: Inhibition of human recombinant CDK9 at 500 nM related to control ULK1.
Test [7] addresses T3, Protein kinase C epsilon type (Homo sapiens) (UniProt Q02156).
T3 sequence (whole entry): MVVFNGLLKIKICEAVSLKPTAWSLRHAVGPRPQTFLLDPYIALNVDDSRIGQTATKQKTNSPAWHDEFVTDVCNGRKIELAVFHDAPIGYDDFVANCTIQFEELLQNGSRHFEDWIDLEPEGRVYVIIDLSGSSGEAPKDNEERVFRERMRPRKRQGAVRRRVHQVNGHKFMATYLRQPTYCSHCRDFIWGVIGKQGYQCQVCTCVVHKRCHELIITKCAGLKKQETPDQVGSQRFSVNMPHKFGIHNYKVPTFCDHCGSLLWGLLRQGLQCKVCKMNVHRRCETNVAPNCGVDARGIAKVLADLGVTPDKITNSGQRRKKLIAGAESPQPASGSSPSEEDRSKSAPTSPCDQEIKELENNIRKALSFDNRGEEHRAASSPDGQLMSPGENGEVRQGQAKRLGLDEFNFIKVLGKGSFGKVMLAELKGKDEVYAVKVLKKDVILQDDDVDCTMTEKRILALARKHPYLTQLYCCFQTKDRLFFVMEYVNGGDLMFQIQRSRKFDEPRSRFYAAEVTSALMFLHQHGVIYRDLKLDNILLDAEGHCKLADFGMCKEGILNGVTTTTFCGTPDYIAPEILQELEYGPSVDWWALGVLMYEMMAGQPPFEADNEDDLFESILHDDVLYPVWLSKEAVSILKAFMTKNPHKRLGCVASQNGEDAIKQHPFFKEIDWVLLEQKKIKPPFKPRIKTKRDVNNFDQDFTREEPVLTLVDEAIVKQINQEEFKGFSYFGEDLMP
In words: Inhibition of human recombinant PKCe at 500 nM related to control ULK1.

Fold change (FC) and inhibition data for three compounds are collected here from ChEMBL document CHEMBL5653631, “A Potent and Selective ULK1 Inhibitor Suppresses Autophagy and Sensitizes Cancer Cells to Nutrient Stress” (iScience, 2018).

Chain of Proto-oncogene tyrosine-protein kinase ROS (Homo sapiens) (P08922 whole entry): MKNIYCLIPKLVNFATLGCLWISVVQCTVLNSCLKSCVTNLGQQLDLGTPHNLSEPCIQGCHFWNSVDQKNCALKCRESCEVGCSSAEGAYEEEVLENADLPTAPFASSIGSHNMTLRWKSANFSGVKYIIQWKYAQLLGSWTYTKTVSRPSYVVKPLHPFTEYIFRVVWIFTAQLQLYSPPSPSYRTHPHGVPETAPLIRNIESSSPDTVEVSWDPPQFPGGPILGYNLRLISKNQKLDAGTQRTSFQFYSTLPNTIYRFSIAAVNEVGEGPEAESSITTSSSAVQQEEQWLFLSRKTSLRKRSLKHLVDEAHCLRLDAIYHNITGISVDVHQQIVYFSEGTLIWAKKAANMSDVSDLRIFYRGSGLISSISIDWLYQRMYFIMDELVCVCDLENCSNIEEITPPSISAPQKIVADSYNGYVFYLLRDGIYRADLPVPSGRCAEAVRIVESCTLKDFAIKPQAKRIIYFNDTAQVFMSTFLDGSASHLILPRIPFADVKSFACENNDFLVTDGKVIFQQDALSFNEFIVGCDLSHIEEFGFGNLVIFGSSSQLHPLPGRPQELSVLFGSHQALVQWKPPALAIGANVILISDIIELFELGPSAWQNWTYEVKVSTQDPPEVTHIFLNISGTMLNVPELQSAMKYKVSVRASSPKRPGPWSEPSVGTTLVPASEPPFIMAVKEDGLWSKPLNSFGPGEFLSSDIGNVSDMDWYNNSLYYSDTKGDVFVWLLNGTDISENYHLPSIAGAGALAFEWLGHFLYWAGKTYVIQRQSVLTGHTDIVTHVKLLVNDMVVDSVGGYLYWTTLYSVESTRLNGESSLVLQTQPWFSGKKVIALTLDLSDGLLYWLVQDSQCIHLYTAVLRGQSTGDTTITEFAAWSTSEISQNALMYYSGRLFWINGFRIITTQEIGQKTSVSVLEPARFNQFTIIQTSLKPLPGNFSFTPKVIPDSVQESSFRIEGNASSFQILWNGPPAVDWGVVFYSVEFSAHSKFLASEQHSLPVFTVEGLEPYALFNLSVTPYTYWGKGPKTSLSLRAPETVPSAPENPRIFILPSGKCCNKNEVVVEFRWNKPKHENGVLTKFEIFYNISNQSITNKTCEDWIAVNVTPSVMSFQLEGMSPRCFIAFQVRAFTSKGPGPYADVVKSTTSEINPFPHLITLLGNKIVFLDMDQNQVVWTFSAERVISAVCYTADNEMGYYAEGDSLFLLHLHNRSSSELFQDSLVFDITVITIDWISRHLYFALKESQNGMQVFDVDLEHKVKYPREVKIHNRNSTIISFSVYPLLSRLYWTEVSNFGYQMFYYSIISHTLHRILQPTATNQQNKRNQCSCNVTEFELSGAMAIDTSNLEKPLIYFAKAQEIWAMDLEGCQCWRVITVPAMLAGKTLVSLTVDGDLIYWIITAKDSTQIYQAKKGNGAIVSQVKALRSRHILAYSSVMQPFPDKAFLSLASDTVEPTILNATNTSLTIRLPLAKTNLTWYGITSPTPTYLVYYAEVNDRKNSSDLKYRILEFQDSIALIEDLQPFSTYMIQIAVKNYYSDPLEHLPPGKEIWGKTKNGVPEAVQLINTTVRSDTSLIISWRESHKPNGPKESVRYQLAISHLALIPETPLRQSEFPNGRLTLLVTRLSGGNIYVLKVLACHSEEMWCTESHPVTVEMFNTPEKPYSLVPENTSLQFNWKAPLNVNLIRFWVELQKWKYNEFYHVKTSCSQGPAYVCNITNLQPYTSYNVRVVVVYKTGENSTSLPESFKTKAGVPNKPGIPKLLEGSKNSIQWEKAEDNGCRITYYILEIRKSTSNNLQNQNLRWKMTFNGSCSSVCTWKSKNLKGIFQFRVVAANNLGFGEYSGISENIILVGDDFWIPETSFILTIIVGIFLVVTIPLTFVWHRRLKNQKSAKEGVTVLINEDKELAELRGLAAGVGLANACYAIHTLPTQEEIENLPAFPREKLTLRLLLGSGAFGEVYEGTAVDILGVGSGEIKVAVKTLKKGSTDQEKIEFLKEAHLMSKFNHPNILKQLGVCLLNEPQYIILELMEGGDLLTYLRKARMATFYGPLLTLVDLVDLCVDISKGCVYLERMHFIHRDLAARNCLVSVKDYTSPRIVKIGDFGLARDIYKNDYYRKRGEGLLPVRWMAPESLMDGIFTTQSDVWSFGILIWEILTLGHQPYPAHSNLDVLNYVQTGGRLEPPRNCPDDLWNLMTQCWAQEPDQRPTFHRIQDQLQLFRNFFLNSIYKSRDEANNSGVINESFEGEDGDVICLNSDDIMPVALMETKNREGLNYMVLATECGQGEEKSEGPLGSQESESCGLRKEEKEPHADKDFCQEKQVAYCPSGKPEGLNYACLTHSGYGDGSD
Chain of Serine/threonine-protein kinase pim-1 (Homo sapiens) (P11309 whole entry, looked up): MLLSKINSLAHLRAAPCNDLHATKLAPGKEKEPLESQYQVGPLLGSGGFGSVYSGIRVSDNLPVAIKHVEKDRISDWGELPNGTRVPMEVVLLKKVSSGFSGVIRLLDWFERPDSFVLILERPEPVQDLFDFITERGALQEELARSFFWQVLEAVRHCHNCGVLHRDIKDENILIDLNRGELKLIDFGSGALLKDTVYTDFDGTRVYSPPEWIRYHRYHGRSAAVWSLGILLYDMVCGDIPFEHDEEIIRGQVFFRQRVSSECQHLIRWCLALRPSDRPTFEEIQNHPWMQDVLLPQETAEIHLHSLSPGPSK
Chain of Cyclin-dependent kinase 9 (Homo sapiens) (P50750 whole entry): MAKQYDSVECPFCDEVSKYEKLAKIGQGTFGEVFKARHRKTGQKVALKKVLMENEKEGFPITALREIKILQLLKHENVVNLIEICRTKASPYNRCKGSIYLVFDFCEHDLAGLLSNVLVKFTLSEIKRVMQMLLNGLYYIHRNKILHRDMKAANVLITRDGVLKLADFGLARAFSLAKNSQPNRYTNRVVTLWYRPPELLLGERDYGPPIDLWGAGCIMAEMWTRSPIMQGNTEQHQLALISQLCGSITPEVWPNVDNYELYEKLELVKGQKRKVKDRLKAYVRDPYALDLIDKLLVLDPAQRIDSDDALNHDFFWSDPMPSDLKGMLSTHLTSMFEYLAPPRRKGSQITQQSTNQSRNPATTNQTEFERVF
Chain of Calcium/calmodulin-dependent protein kinase type II subunit alpha (Homo sapiens) (Q9UQM7 whole entry): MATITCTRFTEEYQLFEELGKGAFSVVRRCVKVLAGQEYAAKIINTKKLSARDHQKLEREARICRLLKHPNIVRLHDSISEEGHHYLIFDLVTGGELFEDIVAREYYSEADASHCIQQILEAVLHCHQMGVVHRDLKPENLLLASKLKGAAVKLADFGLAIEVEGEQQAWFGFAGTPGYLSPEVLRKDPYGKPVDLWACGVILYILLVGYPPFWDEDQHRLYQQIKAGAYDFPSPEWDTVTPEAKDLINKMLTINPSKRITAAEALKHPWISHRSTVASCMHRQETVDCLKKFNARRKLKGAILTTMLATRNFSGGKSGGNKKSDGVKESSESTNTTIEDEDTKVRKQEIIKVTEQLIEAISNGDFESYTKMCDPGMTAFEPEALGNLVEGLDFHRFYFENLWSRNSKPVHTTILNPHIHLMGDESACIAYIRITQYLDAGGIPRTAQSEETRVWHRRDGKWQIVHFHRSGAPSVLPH

As to `CC(C)[C@H](NC(=O)c1cc(-c2cnn3cc(-c4ccc(OCCN5CCCCC5)cc4)cnc23)cs1)C(F)(F)F`, in test [1], the fold change (FC) came to 0.16.

Regarding `O=C(N[C@@H](C1CC1)C(F)(F)F)c1cc(-c2cnn3cc(-c4ccc(F)cc4)cnc23)cs1`, the inhibition in test [2] and in test [3] was 0% in each case. Also, the fold change (FC) in test [4] was found to be 0.

Take `CNC(=O)c1ccccc1Oc1nc(Nc2cc(OC)c(OC)c(OC)c2)ncc1Br`: the inhibition (usually the change of the read-out against control, counted positive when it falls) in test [5] amounted to 0%. Further, the fold change (FC) was found to be 0.04 in test [6] and 0 in test [7].
